Laboratory results published in ChEMBL document CHEMBL2163287, “Nitro seco analogues of the duocarmycins containing sulfonate leaving groups as hypoxia-activated prodrugs for cancer therapy” (J Med Chem, 2012).
Calls of active or inactive are those of the source. The rule behind the calls is not given here.

Assays:
SiHa [1] = experiment: Antitumor activity against human SiHa cells xenografted in immunocompromized gamma irradiated mouse assessed as log cell kill at 42 umol/kg, iv tumor excised post 18 hrs followed by culturing for 14 days under hypoxic condition; format: functional
Outline: (§1)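 Male immunocompromised mice bearing subcutaneous tumours (10^7 cultured cells), randomized at 8–10 mm mean diameter. Compound in PBS with 4 equiv sodium bicarbonate given iv (tail vein), alone or 5 min after 15 Gy whole-body cobalt-60 γ-irradiation, which sterilizes oxygenated cells. Tumours excised 18 h after dosing and plated for clonogens for 14 days. n = 3 (vehicle or compound alone) or 5 (irradiated groups).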

SiHa [2] = experiment: Antitumor activity against human SiHa cells xenografted in immunocompromized mouse assessed as number of colony forming cells per gram of tumor tissue at 42 umol/kg, iv tumor excised post 18 hrs followed by culturing for 14 days; format: functional
Outline: (§2)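 SiHa tumours grown subcutaneously in male mice from 10⁷ cultured cells; randomized at 8−10 mm mean diameter. Compound in phosphate-buffered saline with 4 equiv sodium bicarbonate, given via tail vein at the stated dose, alone or 5 min after 15 Gy whole-body cobalt-60 γ irradiation. Tumours excised 18 h after dosing, cells cultured 14 days for clonogens. Groups of 3 (drug alone) or 5 (radiation + drug).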

SiHa [3] = experiment: Antitumor activity against human SiHa cells xenografted in immunocompromized gamma irradiated mouse assessed as number of colony forming cells per gram of tumor tissue at 42 umol/kg, iv tumor excised post 18 hrs followed by culturing for 14 days; format: functional; outline: as §2
NCI-H460 [4] = experiment: Antitumor activity against human H460 cells xenografted in immunocompromized gamma irradiated mouse under hypoxic condition assessed as log cell kill at 75 umol/kg, iv tumor excised post 18 hrs followed by culturing for 14 days; format: functional; outline: as §1
NCI-H460 [5] = experiment: Toxicity in human H460 cells xenografted immunocompromized mouse at 75 umol/kg, iv; conditions: in vivo
SiHa [6] = experiment: Antitumor activity against human SiHa cells xenografted in immunocompromized mouse assessed as number of colony forming cells per gram of tumor tissue at 13 umol/kg, iv tumor excised post 18 hrs followed by culturing for 14 days; format: functional; outline: as §2
SiHa [7] = experiment: Antitumor activity against human SiHa cells xenografted in immunocompromized gamma irradiated mouse assessed as number of colony forming cells per gram of tumor tissue at 13 umol/kg, iv tumor excised post 18 hrs followed by culturing for 14 days; format: functional; outline: as §2
HT-29 [8] = experiment: Cytotoxicity against human HT-29 cells under hypoxic condition assessed as inhibition of cell proliferation after 4 hrs by SRB method; format: functional, cell-based; conditions: HT-29, 4 h
Outline: (§3)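 Log-phase monolayers were exposed 4 h under 20% O₂ or anoxia (<20 ppm O₂), then stained with sulforhodamine B 5 days later. IC50, interpolated as the concentration reducing cell density to 50% of same-plate controls, is given as mean of 3−9 experiments. HCR = IC50(oxic)/IC50(hypoxic), taken as the mean of intraexperiment ratios from 3−6 experiments.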

HT-29 [9] = experiment: Cytotoxicity against human HT-29 cells under hypoxic condition after 4 hrs by clonogenic assay; format: functional, cell-based
Outline: (§4)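 Cells were exposed to drug in duplicate for 4 h at 37 °C, either aerobic (95% air, 5% CO₂) or in an anaerobic chamber (<0.001% O₂). Medium was αMEM + 10% FCS with added glucose (final 17 mmol/L) and 200 μmol/L 2′-deoxycytidine. Cells were then trypsinized and plated; colonies >50 cells were counted after 14 days (methylene blue). C10 = concentration giving 10% survival vs controls; HCR = C10(oxic)/C10(hypoxic).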

HT-29 [10] = experiment: Cytotoxicity against human HT-29 cells under oxic condition assessed as inhibition of cell proliferation after 4 hrs by SRB method; format: functional, cell-based; conditions: HT-29, 4 h; outline: as §3
[11] = Ratio of IC50 for human H1299 cells under oxic condition to IC50 for human H1299 cells under hypoxic condition; format: functional
Outline: (§5)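 Antiproliferative assay on the cell-line panel: 4 h drug exposure under 20% O₂ or anoxia (<20 ppm O₂), then sulforhodamine B staining after 5 days. HCR = IC50(oxic)/IC50(hypoxic), taken as the mean of intraexperiment ratios from 2−5 experiments.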

A549 = experiment: Ratio of IC50 for human A549 cells under oxic condition to IC50 for human A549 cells under hypoxic condition; format: functional; outline: as §5
SiHa [12] = experiment: Cytotoxicity against human SiHa cells under hypoxic condition assessed as inhibition of cell proliferation after 4 hrs; format: functional, cell-based
Outline: (§6)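 Log-phase monolayers were exposed to drug for 4 h, aerobic (20% O2) for line 5 and anoxic (<20 ppm O2) for line 4. Cell density was read by sulforhodamine B staining 5 days later. IC50 was interpolated as the concentration reducing density to 50% of same-plate controls; mean ± SEM of 3–9 experiments.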

HT-29 [13] = experiment: Cytotoxicity against human HT-29 cells under oxic condition after 4 hrs by clonogenic assay; format: functional, cell-based; outline: as §4
HT-29 [14] = experiment: Ratio of C10 for human HT-29 cells under oxic condition to C10 for human HT-29 cells under hypoxic condition by clonogenic assay; format: functional; outline: as §4
SiHa [15] = experiment: Cytotoxicity against human SiHa cells under oxic condition assessed as inhibition of cell proliferation after 4 hrs; format: functional, cell-based; outline: as §6
SiHa [16] = experiment: Antitumor activity against human SiHa cells xenografted in immunocompromized gamma irradiated mouse assessed as log cell kill at 13 umol/kg, iv tumor excised post 18 hrs followed by culturing for 14 days under hypoxic condition; format: functional; outline: as §1
HCT-116 = experiment: Ratio of IC50 for human HCT116 cells under oxic condition to IC50 for human HCT116 cells under hypoxic condition; format: functional; outline: as §5
C-33-A = experiment: Ratio of IC50 for human C33A cells under oxic condition to IC50 for human C33A cells under hypoxic condition; format: functional; outline: as §5
NCI-H460 [17] = experiment: Ratio of IC50 for human H460 cells under oxic condition to IC50 for human H460 cells under hypoxic condition; format: functional; outline: as §5
HT-29 [18] = experiment: Ratio of IC50 for human HT-29 cells under oxic condition to IC50 for human HT-29 cells under hypoxic condition; format: functional; outline: as §3
SiHa [19] = experiment: Cytotoxicity against human SiHa cells under hypoxic condition assessed as after 4 hrs by clonogenic assay; format: functional, cell-based; outline: as §4
SiHa [20] = experiment: Cytotoxicity against human SiHa cells under oxic condition after 4 hrs by clonogenic assay; format: functional, cell-based; outline: as §4

| SMILES | IC50 (HT-29 [8]) [nM] | IC50 (HT-29 [10]) [nM] | Ratio IC50 [11] | Ratio IC50 (A549) | IC50 (SiHa [12]) [nM] | IC50 (SiHa [15]) [nM] | Ratio IC50 (HCT-116) | Ratio IC50 (C-33-A) | Ratio IC50 (NCI-H460 [17]) | Ratio IC50 (HT-29 [18]) | Activity (SiHa [19]) | Activity (SiHa [20]) | also measured |
| --- | --- | --- | --- | --- | --- | --- | --- | --- | --- | --- | --- | --- | --- |
| COc1cc2cc(C(=O)N3CC(COS(C)(=O)=O)c4c3cc([N+](=O)[O-])c3cc(S(=O)(=O)NCCOP(=O)(O)O)ccc43)[nH]c2c(OC)c1OC (stereo not given) | – | – | – | – | – | – | – | – | – | – | – | – | LCK (SiHa [1]): 0.6; log10cfu (SiHa [2]): 7.15; log10cfu (SiHa [3]): 4.38; LCK (NCI-H460 [4]): 0.6; Activity (NCI-H460 [5]): Non-toxic |
| COc1ccc(/C=C/C(=O)N2CC(COS(=O)(=O)Cc3ccccc3)c3c2cc([N+](=O)[O-])c2cc(C(N)=O)ccc32)cc1 (stereo not given) | 170 | 7000 | 644 | 34 | 46 | 2100 | 403 | 184 | 104 | 40 | – | – | log10cfu (SiHa [6]): 6.87; log10cfu (SiHa [7]): 4.3; Activity (HT-29 [9]): Active; Activity (HT-29 [13]): Active; Ratio (HT-29 [14]): 4090; LCK (SiHa [16]): 1.16 |
| COc1cc2cc(C(=O)N3CC(COS(=O)(=O)Cc4ccccc4)c4c3cc([N+](=O)[O-])c3cc(S(N)(=O)=O)ccc43)[nH]c2c(OC)c1OC (stereo not given) | 42 | 35000 | 226 | 20 | 180 | 13000 | 193 | 177 | 0.67 | 1010 | – | – | – |
| NC(=O)c1ccc2c3c(cc([N+](=O)[O-])c2c1)N(C(=O)c1cc2cc(OCCO)ccc2[nH]1)CC3COS(=O)(=O)Cc1ccccc1 (stereo not given) | 220 | 22000 | 255 | 38 | 240 | 18500 | 127 | 93 | >114 | 105 | Active | Active | – |
| COc1cc2cc(C(=O)N3CC(COS(=O)(=O)Cc4ccccc4)c4c3cc([N+](=O)[O-])c3cc(C(N)=O)ccc43)[nH]c2c(OC)c1OC (stereo not given) | 16 | 9200 | 86 | 6.7 | 180 | 990 | 13 | 76 | 32 | 1370 | Active | Active | – |
